Reference: PubChem BioAssay
Activity calls are given as the source filed them.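 Rule for the calls, unless noted: active = visually confirmed hit in the image check and inhibition above 20%; inconclusive = visually confirmed hit but inhibition not above 20%; inactive = no visual hit in the image check.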

Key:
[1] = inhibitors of TNFa-induced NFkB p65 translocation, primary screen, imaging, HUVEC, MLSMR starter and 10KST1 sets (AID 438;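 active = inhibition above 20% together with a positive visual image hit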;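 note: compound added about 3h40 before a 20 min TNFalpha stimulation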;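 for inhibition: signal is the nuclear over cytoplasmic p65 intensity ratio per well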); settings: HUVEC TNFa-induced p65 nuclear translocation; cell count: measured here: nuclei count (cytotoxicity indicator), at 2.08 µM; inhibition: at 2 µM, stronger effect = higher value, 0% TNFa-plus-vehicle, 100% no-TNFa wells
[2] = endothelial E-selectin expression blockers – imaging, HUVEC, immunofluorescence, MLSMR starter and 10KST1 sets, primary screen (AID 487); settings: HUVEC TNFalpha-induced E-selectin immunofluorescence imaging, at 2 µM; inhibition: stronger effect = higher value; nuclei count: measured here: cell number, toxicity;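 for inhibition: signal is fraction of cell area covered by stained E-selectin grains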;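 for nuclei count: 100% = median nuclei count of all wells on the same plate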
[3] = Primary imaging screen for DUSP6 inhibitors that restore phospho-Erk in transfected HeLa cells, chemical complementation (AID 609;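 active = compounds giving at least 50% inhibition in the cell-based MKP-3 phosphatase rescue imaging test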;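 for inhibition: phospho-Erk level distribution per well compared with pooled transfected vehicle control wells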); settings: HeLa MKP-3 transfected, phospho-Erk imaging KS statistic, at 10 µM, cells stimulated with TPA for 15 min
[4] = target: Dual specificity protein phosphatase 6 (Homo sapiens) (UniProt Q16828); assay: as above; settings: HeLa MKP-3 transfected, phospho-Erk imaging KS statistic; at 10 µM; stronger effect = higher value; cells stimulated with TPA for 15 min
[5] = target: Voltage-gated potassium channel subunit beta-2 (Rattus norvegicus) (UniProt P62483); assay: inhibitors of rat Kvbeta2 reductase activity – biochemical, NADPH fluorescence, primary screen (AID 622;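 active = fluorescence slope higher than the sample average by over 3 SD, cut at about -0.22 in these data, passing the limit was not always enough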;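 note: slope of raw intensity against log time taken from 70 to 1610 s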); settings: recombinant KvBeta, 4-cyanobenzaldehyde reduction, at 10 µM, stronger effect = higher value
[6] = target: Voltage-gated potassium channel subunit beta-2 (Rattus norvegicus) (UniProt P62483); assay: enhancers of rat Kvbeta2 NADPH turnover – biochemical, NADPH fluorescence, primary screen (AID 623;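 active = NADPH fluorescence slope more negative than the mean of all samples by about 3 SD, 99.7% confidence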;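 note: fluorescence intensity change per second fitted from 20 to 320 s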); settings: Recombinant KvBeta, NADPH fluorescence decrease slope, 10 min; at 10 µM; stronger effect = lower value
[7] = target: Muscarinic acetylcholine receptor M4 (Homo sapiens) (UniProt P08173); assay: M4-linked GIRK flux change, two-sided – cell-based, HEK293 M4/GIRK, thallium flux, BTC-AM, M4 allosteric agonist project, primary screen (AID 625;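 active = fluorescence slope after compound addition differing from the mean of all tested samples at 99.7% confidence, mostly higher but some lower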;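 note: thallium influx through GIRK channels coupled to M4 in HEK293 cells with BTC-AM dye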); settings: at 10 µM, actives lie on both sides
Summary of the method: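 Material – HEK293 cells with M4 receptor and GIRK channels · Buffer or medium – pH 7.3 thallium assay buffer · Doses – one dose, 10 µM final · Timing – cells overnight at 37 °C, BTC-AM loading 1 h, reads 2 min total · Measured by – kinetic fluorescence with BTC-AM dye · Controls – carbachol and DMSO controls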

[8] = inhibitors of larval lipid processing in zebrafish, primary screen, whole organism, PED6 fluorescence, gall bladder and intestine (AID 686;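 active = a full or partial loss of lipid-probe fluorescence in the fish gall bladder, intestine or both, judged by eye; inactive = no fluorescence loss, or compound toxic to the fish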;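 note: larvae 5 to 7 days old with five fish per well; signal comes from phospholipase A2 cleavage of quenched PED6 carried via bile; overnight exposure to compound and PED6 before scoring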); settings: Zebrafish larvae PED6 lipid processing, fluorescence scoring; screened at 20 µM (by protocol)
Summary of the method: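 system = live zebrafish larvae aged 5-7 days, whole organism | probe or stimulus = ingested quenched lipid PED6 at 100 nM | doses = 20 µM single dose | timing = overnight exposure | detection = fluorescence microscopy with visual scoring of gall bladder and intestine | read-out = visual per-well fluorescence inhibition score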

[9] = loss of swimming-algae plug formation – whole organism, Chlamydomonas reinhardtii, WT vs cilia-less mutant, absorbance, 96-well, primary screen (AID 463189;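 active = inhibition at or above 50% relative to wild type and mutant plate controls; inactive = inhibition below 50%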;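 note: 0% = wild type cc124 cells in DMSO and 100% = ciliumless bld1 mutant cells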); settings: Chlamydomonas reinhardtii gravitaxis, OD600 absorbance, 2 days; at 10 µM; stronger effect = higher value
[10] = measured here: cell density z-score
[11] = measured here: nuclear c-Myc green intensity z-score
[12] = measured here: nuclear pErk red intensity z-score, stronger effect = higher value

Muscarinic acetylcholine receptor M4 (Homo sapiens), sequence (P08173 whole entry, looked up): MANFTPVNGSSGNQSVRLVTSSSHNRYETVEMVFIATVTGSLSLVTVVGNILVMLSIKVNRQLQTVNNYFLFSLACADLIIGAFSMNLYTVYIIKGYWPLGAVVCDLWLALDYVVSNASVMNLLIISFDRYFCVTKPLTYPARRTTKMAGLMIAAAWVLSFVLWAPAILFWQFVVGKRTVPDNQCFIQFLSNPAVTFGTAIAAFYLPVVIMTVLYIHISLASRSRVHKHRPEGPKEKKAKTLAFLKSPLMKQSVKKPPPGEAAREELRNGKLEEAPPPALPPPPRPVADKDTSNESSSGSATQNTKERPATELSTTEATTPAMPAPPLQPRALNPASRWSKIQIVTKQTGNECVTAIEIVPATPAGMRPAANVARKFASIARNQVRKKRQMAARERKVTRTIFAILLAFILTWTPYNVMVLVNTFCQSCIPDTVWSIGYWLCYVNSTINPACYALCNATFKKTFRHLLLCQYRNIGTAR
Voltage-gated potassium channel subunit beta-2 (Rattus norvegicus), sequence (P62483 whole entry, looked up): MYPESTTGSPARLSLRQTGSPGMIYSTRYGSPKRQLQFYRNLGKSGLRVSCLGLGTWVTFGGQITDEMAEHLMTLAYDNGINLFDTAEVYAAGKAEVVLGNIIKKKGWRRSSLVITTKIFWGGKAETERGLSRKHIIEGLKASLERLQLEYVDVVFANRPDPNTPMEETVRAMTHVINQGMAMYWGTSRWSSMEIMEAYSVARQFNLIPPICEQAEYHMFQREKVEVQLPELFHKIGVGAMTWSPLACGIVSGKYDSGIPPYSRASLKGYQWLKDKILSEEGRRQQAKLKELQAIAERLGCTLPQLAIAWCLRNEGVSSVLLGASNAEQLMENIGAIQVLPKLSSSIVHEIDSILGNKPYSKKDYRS
Dual specificity protein phosphatase 6 (Homo sapiens), sequence (Q16828 whole entry, looked up): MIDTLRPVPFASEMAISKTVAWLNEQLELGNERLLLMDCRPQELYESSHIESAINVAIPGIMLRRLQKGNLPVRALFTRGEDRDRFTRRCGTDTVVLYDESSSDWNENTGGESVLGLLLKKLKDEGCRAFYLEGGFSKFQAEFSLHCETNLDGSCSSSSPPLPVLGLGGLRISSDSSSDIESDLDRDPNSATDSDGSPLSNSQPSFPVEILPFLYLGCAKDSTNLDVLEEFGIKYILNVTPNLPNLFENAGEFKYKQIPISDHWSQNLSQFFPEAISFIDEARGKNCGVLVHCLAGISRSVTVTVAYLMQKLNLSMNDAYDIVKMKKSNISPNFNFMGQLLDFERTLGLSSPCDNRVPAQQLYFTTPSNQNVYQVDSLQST

| SMILES | cell count [1] | inhibition [1] | inhibition [2] | nuclei count [2] | z-score [3, 10] | z-score [3, 11] | z-score [3, 12] | inhibition [4] | fluorescence slope [5] | NADPH fluorescence slope [6] | fluorescence slope [7] | outcome [8] | inhibition [9] |
| --- | --- | --- | --- | --- | --- | --- | --- | --- | --- | --- | --- | --- | --- |
| Cn1c(Cn2cnc(Cl)c2Cl)nc2ccccc21 | 583 | 0.2% (inactive) | -75.8% (inactive) | 138% | 0.873 | 1.34 | 0.561 | 12.8% (inactive) | -0.454 (inactive) | -8.5e-05 (inactive) | 0.00447 (inactive) | inactive | 21.9% (inactive) |
| CCOc1ccc(C2C=C(c3ccccc3)Nc3ncnn32)cc1 (centres undefined) | 531 | -1.1% (inactive) | 58.8% (inactive) | 151% | -0.603 | 0.992 | -0.889 | 11.9% (inactive) | -0.0438 (inactive) | -6.4e-06 (inactive) | 0.00687 (inactive) | inactive | 22.6% (inactive) |
| COc1cc(C2Nc3cccc4cccc(c34)N2)cc(OC)c1OC(C)=O | 498 | -3.5% (inactive) | -2.1% (inactive) | 85.3% | 0.65 | -1.19 | 0.407 | -2.59% (inactive) | -0.474 (inactive) | 7.8e-06 (inactive) | 0.00327 (inactive) | inactive | 17.1% (inactive) |
| C=CCn1c(-c2ccc(OC)c(OC)c2)n[nH]c1=S | 515 | -3.9% (inactive) | 9.4% (inactive) | 150% | 0.455 | -1.23 | -0.521 | 5.95% (inactive) | -0.338 (inactive) | -3.6e-05 (inactive) | 0.00705 (inactive) | inactive | 30.5% (inactive) |
| CCOC(=O)CNC(=O)CCCCCC(=O)NCC(=O)OCC | 367 | -1.3% (inactive) | -27.8% (inactive) | 132% | -0.497 | 0.819 | 0.154 | 11.4% (inactive) | -0.431 (inactive) | -9.3e-05 (inactive) | 0.00362 (inactive) | inactive | 21.4% (inactive) |
| N#Cc1c(NCCN)nc(NCc2ccccc2)c2c1CCN(Cc1ccccc1)C2 | 566 | 3% (inactive) | -151% (inactive) | 145% | 0.625 | -0.717 | 1.05 | 3.42% (inactive) | -0.466 (inactive) | -8.7e-06 (inactive) | 0.00448 (inactive) | active; weak signal in gallbladder and intestine | 15.7% (inactive) |
| CCSc1nc2sc3c(c2c2nnc(SCC(=O)NCc4ccco4)n12)CCCC3 | 550 | -5.1% (inactive) | -12.4% (inactive) | 178% | -0.011 | -1.17 | -1.17 | 1.9e-07% (inactive) | -0.399 (inactive) | -1.1e-05 (inactive) | 0.00576 (inactive) | inactive | 9.13% (inactive) |
| CN1CCN(c2c3c(c(C#N)c4nc5ccccc5n24)CCCC3)CC1 | 514 | 0.8% (inactive) | -60.7% (inactive) | 130% | 1.3 | -0.661 | -1.13 | 5.95% (inactive) | -0.35 (inactive) | -3.3e-05 (inactive) | 0.00748 (inactive) | inactive | -10.8% (inactive) |
| Cc1ccc(-c2nn(CCC(=O)NCC3CCCO3)c(=O)c3ccccc23)cc1 (centres undefined) | 465 | -2.6% (inactive) | -99.3% (inactive) | 155% | -0.415 | 0.704 | -0.137 | -7.28% (inactive) | -0.422 (inactive) | -5.3e-05 (inactive) | 0.0051 (inactive) | inactive | -0.115% (inactive) |
| O=C1CC(c2ccccc2)n2nc(N3C(=O)c4ccccc4C3=O)nc2N1 (centres undefined) | 397 | 3% (inactive) | -72.9% (inactive) | 114% | 0.561 | 0.157 | -0.686 | 2.71% (inactive) | -0.441 (inactive) | -1.7e-05 (inactive) | 0.00457 (inactive) | inactive | 21.6% (inactive) |
| Nc1ccc2oc(-c3ccccc3Cl)nc2c1 | 644 | -0.2% (inactive) | 7.8% (inactive) | 145% | 0.0664 | -0.553 | -0.135 | -7.67% (inactive) | -0.136 (inactive) | -5.7e-05 (inactive) | 0.00466 (inactive) | inactive | 26.6% (inactive) |
| Cc1cc2nncn2c(Cc2ccccc2)n1 | 407 | -7.4% (inactive) | -152% (inactive) | 183% | -1.1 | 0.267 | 0.816 | -6.59% (inactive) | -0.428 (inactive) | -0.000108 (inactive) | 0.00485 (inactive) | inactive | -3.56% (inactive) |
| O=C(c1ccccc1)n1c(=S)nc2ccccn21 | 751 | -1.4% (inactive) | -18.3% (inactive) | 144% | 0.295 | -2.19 | 0.415 | 7.21% (inactive) | -0.421 (inactive) | -3.2e-05 (inactive) | 0.00539 (inactive) | inactive | 3.62% (inactive) |
